The source of these data is ChEMBL document CHEMBL1132453, “Heteroarotinoids inhibit head and neck cancer cell lines in vitro and in vivo through both RAR and RXR retinoic acid receptors” (J Med Chem, 1999).

The subject of assay [1] is SCC-2 (Homo sapiens). Nature of the assay: Inhibition of SCC-2 cell proliferation. Also noted: concentration or dose not given beside the values.
The subject of assay [2] is SCC-38 (Homo sapiens). Nature of the assay: Inhibition of SCC-38 cell proliferation. Also noted: concentration or dose not given beside the values.
Assay [3] has as its target T1, Retinoic acid receptor alpha (Homo sapiens, UniProt P10276).
T1 sequence (P10276 whole entry): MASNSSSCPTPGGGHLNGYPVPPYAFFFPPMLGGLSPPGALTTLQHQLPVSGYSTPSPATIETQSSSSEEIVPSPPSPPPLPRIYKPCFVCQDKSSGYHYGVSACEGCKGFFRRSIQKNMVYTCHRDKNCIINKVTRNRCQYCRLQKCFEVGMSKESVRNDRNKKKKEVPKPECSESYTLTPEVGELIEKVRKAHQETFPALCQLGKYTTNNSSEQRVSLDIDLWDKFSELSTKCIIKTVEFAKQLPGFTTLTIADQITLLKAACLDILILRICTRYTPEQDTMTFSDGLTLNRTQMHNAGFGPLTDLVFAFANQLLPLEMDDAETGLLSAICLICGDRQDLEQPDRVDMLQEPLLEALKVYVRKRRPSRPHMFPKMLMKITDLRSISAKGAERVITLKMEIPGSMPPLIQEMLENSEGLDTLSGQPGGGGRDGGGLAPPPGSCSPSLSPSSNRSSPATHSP
Nature of the assay: Transcriptional activation in CV-1 cells expressing human Retinoic acid receptor RAR alpha. The format is cell-based. In short, it runs like this: (§1)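 CV-1 cells were plated at 7.5 × 10^4/well and transfected 24 h later (FuGENE6). Each well got a receptor vector (human RARα/β/γ in pECE or mouse RXRα/β/γ in pSG5), a βRARE-tk-CAT reporter and a β-actin-βGal control. After 16-18 h, ligand was added in 10-fold steps from 10^-10 to 10^-5 M (0.01% DMSO) for 24 h. CAT was measured by ELISA and normalised to βGal. Triplicates, repeated at least twice.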

In assay [4] the target is T2, Retinoic acid receptor gamma (Homo sapiens, UniProt P13631).
T2 sequence (P13631 whole entry): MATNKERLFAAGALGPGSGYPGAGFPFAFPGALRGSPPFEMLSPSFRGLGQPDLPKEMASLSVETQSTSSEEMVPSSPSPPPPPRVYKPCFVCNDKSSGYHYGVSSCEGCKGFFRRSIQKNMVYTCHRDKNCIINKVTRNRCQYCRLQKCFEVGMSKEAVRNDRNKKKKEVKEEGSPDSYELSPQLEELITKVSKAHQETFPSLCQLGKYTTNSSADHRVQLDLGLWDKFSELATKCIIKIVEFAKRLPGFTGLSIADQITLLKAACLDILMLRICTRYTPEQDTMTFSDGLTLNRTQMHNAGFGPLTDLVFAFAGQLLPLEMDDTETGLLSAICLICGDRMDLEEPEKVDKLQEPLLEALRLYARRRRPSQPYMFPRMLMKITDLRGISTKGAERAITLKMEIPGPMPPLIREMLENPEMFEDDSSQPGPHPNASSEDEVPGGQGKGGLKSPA
Nature of the assay: Transcriptional activation in CV-1 cells expressing human Retinoic acid receptor RAR gamma. Type of assay: cell-based. In short, it runs like this:
as §1

Assay [5] concerns the target T3, Retinoic acid receptor RXR-beta (Mus musculus, UniProt P28704).
T3 sequence (P28704 whole entry): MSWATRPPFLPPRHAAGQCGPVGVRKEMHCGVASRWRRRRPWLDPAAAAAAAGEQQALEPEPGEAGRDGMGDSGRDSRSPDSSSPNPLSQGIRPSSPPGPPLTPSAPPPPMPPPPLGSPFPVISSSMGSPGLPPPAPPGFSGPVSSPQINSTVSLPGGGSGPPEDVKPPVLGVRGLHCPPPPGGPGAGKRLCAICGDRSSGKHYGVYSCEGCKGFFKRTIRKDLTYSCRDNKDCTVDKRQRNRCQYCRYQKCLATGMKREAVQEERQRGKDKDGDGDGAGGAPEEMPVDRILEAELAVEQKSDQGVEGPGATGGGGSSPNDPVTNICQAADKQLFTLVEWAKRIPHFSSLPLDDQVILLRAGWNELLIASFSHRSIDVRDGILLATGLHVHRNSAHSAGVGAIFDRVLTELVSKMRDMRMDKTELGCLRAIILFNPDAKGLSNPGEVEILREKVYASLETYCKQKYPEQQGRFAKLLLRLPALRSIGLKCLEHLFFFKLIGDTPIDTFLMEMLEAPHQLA
Nature of the assay: Transcriptional activation of CV-1 cells expressing murine Retinoid X receptor RXR beta. The format is cell-based. In short, it runs like this:
as §1

Assay [6] concerns the target T4, Retinoic acid receptor RXR-alpha (Mus musculus, UniProt P28700).
T4 sequence (P28700 whole entry): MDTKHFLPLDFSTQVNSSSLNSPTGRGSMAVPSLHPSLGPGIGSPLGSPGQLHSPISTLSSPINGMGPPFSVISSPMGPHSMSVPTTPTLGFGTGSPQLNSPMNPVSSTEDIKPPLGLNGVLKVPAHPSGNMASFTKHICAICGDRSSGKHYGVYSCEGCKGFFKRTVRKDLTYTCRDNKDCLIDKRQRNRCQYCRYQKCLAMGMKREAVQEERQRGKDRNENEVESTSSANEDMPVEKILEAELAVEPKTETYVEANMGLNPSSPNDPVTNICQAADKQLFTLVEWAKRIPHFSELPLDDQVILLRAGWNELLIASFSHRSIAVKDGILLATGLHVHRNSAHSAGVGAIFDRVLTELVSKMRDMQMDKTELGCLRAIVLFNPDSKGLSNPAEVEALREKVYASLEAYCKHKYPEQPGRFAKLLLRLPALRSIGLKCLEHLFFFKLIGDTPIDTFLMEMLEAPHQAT
Nature of the assay: Transcriptional activation of CV-1 cells expressing murine Retinoid X receptor RXR alpha. The format is cell-based. In short, it runs like this: as §1

Assay [7] has as its target T5, Retinoic acid receptor beta (Homo sapiens, UniProt P10826).
T5 sequence (P10826 whole entry): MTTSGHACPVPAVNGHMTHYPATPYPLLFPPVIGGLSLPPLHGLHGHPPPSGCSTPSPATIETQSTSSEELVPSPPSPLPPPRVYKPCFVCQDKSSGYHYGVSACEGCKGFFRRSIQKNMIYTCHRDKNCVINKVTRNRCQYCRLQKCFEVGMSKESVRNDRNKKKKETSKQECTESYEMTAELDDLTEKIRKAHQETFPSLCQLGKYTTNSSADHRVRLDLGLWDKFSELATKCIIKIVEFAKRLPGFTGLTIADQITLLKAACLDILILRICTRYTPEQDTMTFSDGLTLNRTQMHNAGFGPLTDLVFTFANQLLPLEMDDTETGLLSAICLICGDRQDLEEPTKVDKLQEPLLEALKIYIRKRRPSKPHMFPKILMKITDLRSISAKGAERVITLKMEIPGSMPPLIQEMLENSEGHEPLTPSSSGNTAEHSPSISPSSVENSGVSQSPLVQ
Nature of the assay: Transcriptional activation in CV-1 cells expressing human Retinoic acid receptor RAR beta. The format is cell-based. The method in brief: as §1

Assay [8] has as its target T6, Retinoic acid receptor RXR-gamma (Mus musculus, UniProt P28705).
T6 sequence (P28705 whole entry): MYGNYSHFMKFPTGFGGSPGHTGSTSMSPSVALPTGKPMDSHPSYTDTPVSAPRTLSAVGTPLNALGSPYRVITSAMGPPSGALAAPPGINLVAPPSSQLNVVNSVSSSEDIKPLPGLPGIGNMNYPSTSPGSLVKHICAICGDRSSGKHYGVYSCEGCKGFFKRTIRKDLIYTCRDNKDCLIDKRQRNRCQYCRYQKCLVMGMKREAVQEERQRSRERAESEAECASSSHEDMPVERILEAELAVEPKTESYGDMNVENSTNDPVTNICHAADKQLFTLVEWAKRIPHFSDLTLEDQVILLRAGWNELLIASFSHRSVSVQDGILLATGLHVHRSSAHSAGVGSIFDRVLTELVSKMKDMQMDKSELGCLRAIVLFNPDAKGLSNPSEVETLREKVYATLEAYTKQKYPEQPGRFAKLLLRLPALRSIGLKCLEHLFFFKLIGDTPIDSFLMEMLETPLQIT
Nature of the assay: Transcriptional activation of CV-1 cells expressing murine Retinoid X receptor RXR gamma. The format is cell-based. The method in brief:
as §1

For assay [9], the system named is SCC-38 (Homo sapiens). Nature of the assay: Inhibition of SCC-38 cell proliferation.
Assay [10] relates to SCC-2 (Homo sapiens). Nature of the assay: Inhibition of SCC-2 cell proliferation.

Structures are written as SMILES.

As to `CCCCCCCCC1CCc2cc(/C(C)=C/c3ccc(C(=O)OCC)cc3)ccc2S1` (centres undefined), the Inhibition in assay [1] is on record as 10%; in assay [2], 17%.
Take `C/C(=C\c1ccc(C(=O)O)cc1)c1ccc2c(c1)C(C)(C)CO2`: the Inhibition in assay [1] and in [2] was 1% each time.
On to `CC1(C)CCOc2ccc(C(=O)Oc3ccc(/C=N/N=C(/N)S)cc3)cc21`, for which the EC50 in assay [3] was over 10 µM; in [4], over 10 µM; in assay [5] it was 0.084 µM; in assay [6] it was 0.294 µM; in [7], over 10 µM; in assay [8], 1.9 µM. In addition, the Inhibition came to 19% in assay [1] and 18% in assay [2].
With `COC(=O)c1ccc(N(OC)C(=O)c2ccc3c(c2)C(C)(C)CCO3)cc1`, the Inhibition turned out to be 3% in assay [1] and 17% in assay [2].
Turning to `CC(/C=C/C=C(\C)c1ccc2c(c1)C(C)(C)CCS2)=C\C(=O)O`, the Inhibition in assay [1] was determined as 2%; in assay [2], 1%.
For `CCOC(=O)/C=C(C)/C=C/C=C(\C)c1ccc2c(c1)OCCO2` the same measures were -33% and -2%.
With `CCOC(=O)c1ccc(OC(=O)c2ccc3c(c2)C(C)(C)CCN3C(C)C)cc1`, the figures for the Inhibition in [1] and in [2] were 5% and 15%, respectively.
In the same order, the values of `CCOC(=O)c1ccc(OC(=O)c2ccc3c(c2)C(C)(C)CCO3)cc1` are -6% and 13%.
Take `COC(=O)c1ccc(C(=O)Nc2ccc3c(c2)C(C)(C)CC(C)(C)S3)cc1`: the EC50 in [3] came to 0.225 µM; in assay [4] it was 0.152 µM; in assay [5] it was 1 µM; in assay [6] it was 0.084 µM; in [7], 1 µM; in assay [8] it was 0.302 µM. The Inhibition in assay [9] was determined as 37%; in [10] it was 64%.
In the case of `CCOC(=O)c1ccc(OC(=O)c2cc3c(cc2OC)C(C)(C)COC3(C)C)cc1`, the Inhibition in assay [1] was found to be 52%; in assay [2], 6%.
For `COC(=O)c1ccc(C(=O)Oc2c(C)cc3c(c2C)C(C)(C)CC(C)(C)O3)cc1` the same measures were -1% and 9%.
For `CCOC(=O)c1ccc(OC(=O)c2cc3c(cc2C)N(C)CCC3(C)C)cc1` the same measures were 9% and 7%.
In the same order, the values of `CCOC(=O)c1ccc(OC(=O)c2ccc3c(c2)C(C)(C)CCN3C)cc1` are 12% and 13%.
Consider `CCOC(=O)c1ccc(OC(=O)c2cc3c(cc2OC)C(C)(C)CCC3(C)C)cc1`, for which the Inhibition in assay [1] was found to be 15%; in assay [2] it was 12%.
In the same order, the values of `COC(=O)c1ccc(C(=O)Oc2c(C)cc3c(c2C)C(C)(C)C=C(C)O3)cc1` are 15% and -8%.
In the case of `CC1=C(/C=C/C(C)=C\C=C\C(C)=C\C(=O)O)C(C)(C)CCC1` [ALITRETINOIN], the Inhibition in [1] is 13%; in assay [2], 10%.
